≈ marks a conversion by molar mass, not a printed value. Calls of active or inactive are those of the source. No cut-off for these calls is given here.
What was measured:
[1] = tested on: Mycobacterium tuberculosis; assay: Antimycobacterial activity against Mycobacterium tuberculosis H37Rv after 14 days; format: functional; conditions: 336 h
[2] = tested on: Mycobacterium tuberculosis; assay: Antimycobacterial activity against Mycobacterium tuberculosis H37Rv after 21 days; format: functional; conditions: 504 h
Mycobacterium avium [3] = assay: Antimycobacterial activity against INH/RIF/OFX resistant Mycobacterium avium 330/88 after 14 days; format: functional; conditions: 330/88, 336 h
Mycobacterium avium [4] = assay: Antimycobacterial activity against INH/RIF/OFX resistant Mycobacterium avium 330/88 after 21 days; format: functional; conditions: 330/88, 504 h
Mycobacterium kansasii [5] = assay: Antimycobacterial activity against Mycobacterium kansasii 235/80 after 7 days; format: functional; conditions: 235/80, 168 h
Mycobacterium kansasii [6] = assay: Antimycobacterial activity against Mycobacterium kansasii 235/80 after 14 days; format: functional; conditions: 235/80, 336 h
Mycobacterium kansasii [7] = assay: Antimycobacterial activity against Mycobacterium kansasii 235/80 after 21 days; format: functional; conditions: 235/80, 504 h
Mycobacterium kansasii [8] = assay: Antimycobacterial activity against Mycobacterium kansasii 6509/96 after 7 days; format: functional; conditions: 6509/96, 168 h
Mycobacterium kansasii [9] = assay: Antimycobacterial activity against Mycobacterium kansasii 6509/96 after 14 days; format: functional; conditions: 6509/96, 336 h
Mycobacterium kansasii [10] = assay: Antimycobacterial activity against Mycobacterium kansasii 6509/96 after 21 days; format: functional; conditions: 6509/96, 504 h
HepG2 = assay: Cytotoxicity against human HepG2 cells assessed as reduction in cell viability by MTS assay; format: cell-based
In short: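 HepG2 human hepatocellular carcinoma cells (passage 2-4) were cultured in Eagle's MEM with 10% FBS, 1% L-glutamine and non-essential amino acids. Compounds were dissolved in DMSO and tested in triplicate at eight concentrations. Viability was read by colorimetric MTS tetrazolium reduction. Controls were 100% viability and 0% viability (10% DMSO). IC50 is the concentration reducing viability to 50% of control.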

[11] = Selectivity index, ratio of IC50 for human HepG2 cells to MIC for Mycobacterium tuberculosis H37Rv after 14 days; format: toxicity; conditions: read-out: Selectivity Index
In short: (§1)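 SI is calculated as HepG2 IC50 divided by MIC. HepG2 cells (passage 2-4) were grown in EMEM with 10% FBS, L-glutamine and non-essential amino acids. Compounds in DMSO were tested in triplicate at eight concentrations, and viability was read by MTS tetrazolium reduction. IC50 is the concentration reducing viability to 50% of control. 10% DMSO served as the 0% viability control.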

[12] = tested on: Mycobacterium tuberculosis; assay: Antimycobacterial activity against Mycobacterium tuberculosis H37Rv after 25 days by drop dilution method; format: functional, organism-based
[13] = tested on: Mycobacterium tuberculosis; assay: Antimycobacterial activity against Mycobacterium tuberculosis H37Rv over producing InhA after 25 days by drop dilution method; format: functional, organism-based
[14] = target: T1, Enoyl-[acyl-carrier-protein] reductase [NADH] (Mycobacterium tuberculosis) (UniProt P9WGR1); assay: Inhibition of Mycobacterium tuberculosis H37Rv InhA assessed as reduction of trehalose monomycolate synthesis at 4 to 8 uM preincubated for 24 hrs followed by [14C]acetate addition and measured after 24 hrs by TLC analysis
T1 sequence (whole entry): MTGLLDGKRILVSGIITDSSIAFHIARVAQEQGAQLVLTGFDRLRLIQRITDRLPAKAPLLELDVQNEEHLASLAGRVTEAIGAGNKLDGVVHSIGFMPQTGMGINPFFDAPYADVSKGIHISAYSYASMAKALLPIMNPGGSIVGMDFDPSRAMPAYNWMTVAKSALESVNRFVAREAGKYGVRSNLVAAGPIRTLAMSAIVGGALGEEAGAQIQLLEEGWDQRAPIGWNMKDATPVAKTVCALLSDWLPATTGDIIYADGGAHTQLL

[15] = target: T1, Enoyl-[acyl-carrier-protein] reductase [NADH] (Mycobacterium tuberculosis); assay: Inhibition of Mycobacterium tuberculosis H37Rv InhA assessed as reduction of trehalose dimycolate synthesis at 4 to 8 uM preincubated for 24 hrs followed by [14C]acetate addition and measured after 24 hrs by TLC analysis
[16] = target: T1, Enoyl-[acyl-carrier-protein] reductase [NADH] (Mycobacterium tuberculosis); assay: Inhibition of Mycobacterium tuberculosis H37Rv InhA assessed as reduction of methyl esters of fatty acid synthesis at 4 to 8 uM preincubated for 24 hrs followed by [14C]acetate addition and measured after 24 hrs by TLC analysis
[17] = target: T1, Enoyl-[acyl-carrier-protein] reductase [NADH] (Mycobacterium tuberculosis); assay: Inhibition of Mycobacterium tuberculosis H37Rv InhA assessed as reduction of phosphatidylethanolamine synthesis at 4 to 8 uM preincubated for 24 hrs followed by [14C]acetate addition and measured after 24 hrs by TLC analysis
[18] = target: T1, Enoyl-[acyl-carrier-protein] reductase [NADH] (Mycobacterium tuberculosis); assay: Inhibition of Mycobacterium tuberculosis H37Rv InhA assessed as reduction of cardiolipin synthesis at 4 to 8 uM preincubated for 24 hrs followed by [14C]acetate addition and measured after 24 hrs by TLC analysis
[19] = target: T1, Enoyl-[acyl-carrier-protein] reductase [NADH] (Mycobacterium tuberculosis); assay: Inhibition of Mycobacterium tuberculosis H37Rv InhA assessed as reduction of alpha mycolic acid synthesis at 4 to 8 uM preincubated for 24 hrs followed by [14C]acetate addition and measured after 24 hrs by TLC analysis
[20] = target: T1, Enoyl-[acyl-carrier-protein] reductase [NADH] (Mycobacterium tuberculosis); assay: Inhibition of Mycobacterium tuberculosis H37Rv InhA assessed as reduction of methoxy and keto mycolic acid synthesis at 4 to 8 uM preincubated for 24 hrs followed by [14C]acetate addition and measured after 24 hrs by TLC analysis
[21] = Selectivity index, ratio of IC50 for human HepG2 cells to MIC for Mycobacterium kansasii 235/80; format: toxicity; conditions: read-out: Selectivity Index; in short: as §1
[22] = Selectivity index, ratio of IC50 for human HepG2 cells to MIC for Mycobacterium kansasii 6509/96; format: toxicity; conditions: read-out: Selectivity Index; in short: as §1
[23] = target: T1, Enoyl-[acyl-carrier-protein] reductase [NADH] (Mycobacterium tuberculosis); assay: Inhibition of Mycobacterium tuberculosis H37Rv InhA assessed as reduction of trehalose monomycolate synthesis at 40 uM preincubated for 1 hr followed by [14C]glucose addition and measured after 24 hrs by TLC analysis
[24] = target: T1, Enoyl-[acyl-carrier-protein] reductase [NADH] (Mycobacterium tuberculosis); assay: Inhibition of Mycobacterium tuberculosis H37Rv InhA assessed as reduction of trehalose dimycolate synthesis at 40 uM preincubated for 1 hr followed by [14C]glucose addition and measured after 24 hrs by TLC analysis
[25] = target: T1, Enoyl-[acyl-carrier-protein] reductase [NADH] (Mycobacterium tuberculosis); assay: Inhibition of Mycobacterium tuberculosis H37Rv InhA assessed as reduction of methyl esters of fatty acid synthesis at 40 uM preincubated for 1 hr followed by [14C]glucose addition and measured after 24 hrs by TLC analysis
[26] = target: T1, Enoyl-[acyl-carrier-protein] reductase [NADH] (Mycobacterium tuberculosis); assay: Inhibition of Mycobacterium tuberculosis H37Rv InhA assessed as reduction of phosphatidylethanolamine synthesis at 40 uM preincubated for 1 hr followed by [14C]glucose addition and measured after 24 hrs by TLC analysis
[27] = target: T1, Enoyl-[acyl-carrier-protein] reductase [NADH] (Mycobacterium tuberculosis); assay: Inhibition of Mycobacterium tuberculosis H37Rv InhA assessed as reduction of cardiolipin synthesis at 40 uM preincubated for 1 hr followed by [14C]glucose addition and measured after 24 hrs by TLC analysis
[28] = target: T1, Enoyl-[acyl-carrier-protein] reductase [NADH] (Mycobacterium tuberculosis); assay: Inhibition of Mycobacterium tuberculosis H37Rv InhA assessed as reduction of alpha mycolic acid synthesis at 40 uM preincubated for 1 hr followed by [14C]glucose addition and measured after 24 hrs by TLC analysis
[29] = target: T1, Enoyl-[acyl-carrier-protein] reductase [NADH] (Mycobacterium tuberculosis); assay: Inhibition of Mycobacterium tuberculosis H37Rv InhA assessed as reduction of methoxy and keto mycolic acid synthesis at 40 uM preincubated for 1 hr followed by [14C]glucose addition and measured after 24 hrs by TLC analysis
[30] = tested on: Mycobacterium tuberculosis; assay: Effect on short chain fatty acid acid synthesis in Mycobacterium tuberculosis H37Rv at 40 uM preincubated for 1 hr followed by [14C]glucose addition and measured after 24 hrs by TLC analysis; format: functional, organism-based

Structure (SMILES) | MIC [1] | MIC [2] | MIC (Mycobacterium avium [3]) | MIC (Mycobacterium avium [4]) | MIC (Mycobacterium kansasii [5]) | MIC (Mycobacterium kansasii [6]) | MIC (Mycobacterium kansasii [7]) | MIC (Mycobacterium kansasii [8]) | MIC (Mycobacterium kansasii [9]) | MIC (Mycobacterium kansasii [10]) | IC50 (HepG2) | selectivity ratio at 336 h [11] | Activity [12] | Activity [13] | other results
CCCCCCCCCCCCNc1nnc(-c2ccncc2)o1 | 4 µM (≈ 1.32 µg/mL) | 8 µM (≈ 2.64 µg/mL) | 8 µM (≈ 2.64 µg/mL) | 16 µM (≈ 5.29 µg/mL) | 125 µM (≈ 41.3 µg/mL) | 125 µM (≈ 41.3 µg/mL) | 125 µM (≈ 41.3 µg/mL) | 125 µM (≈ 41.3 µg/mL) | 125 µM (≈ 41.3 µg/mL) | 125 µM (≈ 41.3 µg/mL) | > 0.05 mM | > 6.25 | Active | Active | inhibition [14]: inactive; inhibition [15]: inactive; inhibition [16]: inactive; inhibition [17]: inactive; inhibition [18]: inactive; inhibition [19]: inactive; inhibition [20]: inactive
CCCNC(=O)NNC(=O)c1ccncc1 | 1 µM (≈ 0.222 µg/mL) | 1 µM (≈ 0.222 µg/mL) | 250 µM (≈ 55.6 µg/mL) | 500 µM (≈ 111 µg/mL) | 4 µM (≈ 0.889 µg/mL) | 8 µM (≈ 1.78 µg/mL) | 16 µM (≈ 3.56 µg/mL) | 4 µM (≈ 0.889 µg/mL) | 8 µM (≈ 1.78 µg/mL) | 8 µM (≈ 1.78 µg/mL) | > 5 mM | > 5000 | – | – | selectivity ratio [21]: > 312; selectivity ratio [22]: > 312
CNC(=O)NNC(=O)c1ccncc1 | 0.5 µM (≈ 0.0971 µg/mL) | 1 µM (≈ 0.194 µg/mL) | > 1000 µM | > 1000 µM | 1000 µM (≈ 194 µg/mL) | > 1000 µM | > 1000 µM | 500 µM (≈ 97.1 µg/mL) | 500 µM (≈ 97.1 µg/mL) | 1000 µM (≈ 194 µg/mL) | > 5 mM | > 5000 | inactive | inactive | inhibition [23]: Active; inhibition [24]: Active; inhibition [25]: Active; inhibition [26]: Active; inhibition [27]: Active; inhibition [28]: Active; inhibition [29]: Active; Activity [30]: inactive

From ChEMBL document CHEMBL4152223 (Eur J Med Chem, 2018)
